Source: article PMC1557817 (Nucleic Acids Research, 2006)
Like-named read-outs stand apart in the source and are kept apart here.

What was measured:
human eRF3 = human eRF3 (Homo sapiens, UniProt P15170); assay: ITC binding of ligands to eRF3
How it was run: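 Run at 25°C in phosphate buffer pH 7.5 (25 mM K2HPO4, 0.1 M KCl, 10% glycerol, 1 mM DTT), MgCl2 0–10 mM. Cell: 6–15 μM His-tagged human eRF3 (aa 139–637), alone or with full-length eRF1, both E. coli-expressed. Syringe: ligand at 50–300 μM, 10 μl injections. Dilution heat subtracted; one-set-of-sites fit gave Ka and ΔH; ΔG and ΔS calculated; 2–4 repeats.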

prokaryotic RF3 = details: 5 mM Mg^2+ ref 28; cited from earlier work
S.pombe eRF3 = details: 2.0–2.5 mM Mg^2+ ref 24; cited from earlier work
eRF3•GDP = eRF3•GDP (Homo sapiens, UniProt P15170); assay: ITC binding of ligands to the eRF3•GDP complex; details: absence of eRF1
eRF1•eRF3 = eRF1•eRF3 (Homo sapiens, UniProt P15170); assay: ITC binding of guanine nucleotides to the eRF1•eRF3 complex
eRF1•eRF3•GDP = eRF1•eRF3•GDP (Homo sapiens, UniProt P15170); assay: Displacement ITC: eRF1•eRF3 saturated with GDP titrated with GTP; details: Tris buffer, 2 mM Mg^2+, competitive ligand binding model
How it was run: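 Proteins: human eRF1 and truncated human eRF3 (aa 139–637), both with a C-terminal His6 tag, expressed in E. coli, purified by Ni-NTA then anion exchange, and dialysed into assay buffer. Method: eRF1•eRF3 in the cell was saturated with one HPLC-purified nucleotide, then titrated with 10 μl aliquots of the other. K2 = Kapp(1 + K1[L1]). Run at 25°C, pH 7.5; dilution heats subtracted; 2–4 runs.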

[1] = biological target: truncated human eRF3 (amino acids 139-637), C-terminal hexahistidine (human) (UniProt P15170); assay: ITC
[2] = biological target: truncated human eRF3 (amino acids 139-637), C-terminal hexahistidine (human) (UniProt P15170); assay: ITC; remark: listed apart in the source

In the case of `Nc1nc2c(ncn2[C@@H]2O[C@H](COP(=O)(O)OP(=O)(O)O)[C@@H](O)[C@H]2O)c(=O)[nH]1` [GDP], the “fold increase of Kd at 2 mM Mg^2+ versus absence of Mg^2+” value (human eRF3; both phosphate and Tris buffers) is given as 1.7 fold, the Kd (prokaryotic RF3) is given as 5.5 nM and the “affinity of GDP for yeast eRF3 (in words)” value (S.pombe eRF3) is given as “lost”.

In the case of `Nc1nc2c(ncn2[C@@H]2O[C@H](COP(=O)(O)OP(=O)(O)OP(=O)(O)O)[C@@H](O)[C@H]2O)c(=O)[nH]1` [GTP], the “GTP binding to eRF3 (in words)” value (human eRF3; phosphate or Tris, absence and presence of 2 mM Mg^2+) is reported as “failed to reveal any measurable GTP binding”, the “GTP binding to eRF3•GDP (in words)” value (eRF3•GDP) is reported as “no binding was detected” and the “constant of GTP binding relative to that of GDP binding” value (eRF1•eRF3; 2.0 mM Mg^2+) is reported as “four times higher”. For the same compound, the “GTP binding, direct titration (in words)” value (eRF1•eRF3; Tris buffer) was “signal is too low to be measured directly”, the “fold increase of GTP affinity by Mg^2+” value (eRF1•eRF3; physiological Mg^2+ versus absence of Mg^2+) was 6 fold and the GTP binding constant (eRF1•eRF3•GDP) was 1.8e+06 M⁻¹.

“human eRF1 (wild-type), C-terminal hexahistidine (from UniProt P62495 1-437) (natural protein)” gave a dHobs (observed, not corrected for protonation) [1] of -13.5 kcal/mol, a dHobs (observed, not corrected for protonation) [2] of -19.2 kcal/mol and a stoichiometry N [2] of 0.47.
